# Activity calls are given as the source filed them. The calls are words filed in the database; no cut-off is given here.
# Assays:
# SK-OV-3 [1] = test: Growth inhibition of human SKOV3 cells assessed as cell growth at 100 nM relative to untreated control; format: functional; settings: read-out: Activity
# SF-268 [2] = test: Growth inhibition of human SF268 cells assessed as cell growth at 1 nM relative to untreated control; format: functional; settings: read-out: Activity
# SNB-19 = test: Growth inhibition of human SNB19 cells assessed as cell growth at 10 uM relative to untreated control; format: functional; settings: read-out: Activity
# PC-3 = test: Growth inhibition of human PC3 cells after 24 hrs by trypan blue exclusion method; format: functional; settings: PC-3, 24 h
# In short: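 PC-3 cells grown in phenol red-free IMEM with 10% FBS, 2 mM glutamine and penicillin/streptomycin at 37 °C, 5% CO2. Seeded in triplicate at 1.5 × 10⁴ cells/well. After 24 h, treated with DMSO vehicle or 1, 5, 15, 30 or 60 μM compound for 24 h. Cells trypsinized, stained with 0.4% trypan blue, and live and dead cells counted by hemocytometer. Mean ± SEM of three independent observations.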
# DU-145 [3] = test: Growth inhibition of human DU145 cells assessed as cell growth at 10 nM relative to untreated control; format: functional; settings: read-out: Activity
# In short: (§1)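 Run externally at the National Cancer Institute as a 59-cell-line panel screen, with concentrations up to 100 μM. Growth was scored relative to control, where negative growth or total cell kill was possible. Data are in the Supporting Information.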
# ACHN [4] = test: Growth inhibition of human ACHN cells assessed as cell growth at 10 uM relative to untreated control; format: functional; settings: read-out: Activity
# OVCAR-5 [5] = test: Growth inhibition of human OVCAR5 cells; format: functional
# NCI-H460 = test: Growth inhibition of human NCI-H460 cells assessed as cell growth at 1 uM relative to untreated control; format: functional; settings: read-out: Activity
# SK-OV-3 [6] = test: Growth inhibition of human SKOV3 cells assessed as cell growth at 10 nM relative to untreated control; format: functional; settings: read-out: Activity
# SF-268 [7] = test: Growth inhibition of human SF268 cells; format: functional
# SF-539 = test: Growth inhibition of human SF539 cells assessed as cell growth at 1 uM relative to untreated control; format: functional; settings: read-out: Activity
# Malme-3M = test: Growth inhibition of human MALME-3M cells assessed as cell growth at 10 nM relative to untreated control; format: functional; settings: read-out: Activity
# HOP-92 = test: Growth inhibition of human HOP92 cells; format: functional; in short: as §1
# [8] = molecular target: DNA (cytosine-5)-methyltransferase 3A (Homo sapiens) (UniProt Q9Y6K1); test: Binding affinity to DNMT3a in human PC3 cells cytoplasm at 5 uM after 6 hrs by antibody staining; format: cell-based; settings: PC-3
# In short: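 PC-3 cells were plated overnight on fibronectin/[…]-coated slides and treated with 5 μM compound or DMSO for 1-6 h. Cells were PBS-washed, fixed in 4% formaldehyde, and stained with propidium iodide (nuclei) and anti-DNMT3a or anti-DNMT3b antibody. The compound was excited at 725 nm by multiphoton laser and imaged through a 500-550 nm filter by confocal microscopy.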
# TK-10 = test: Growth inhibition of human TK10 cells; format: functional
# RXF 393 = test: Growth inhibition of human RXF393 cells assessed as cell growth at 100 nM relative to untreated control; format: functional; settings: read-out: Activity
# ACHN [9] = test: Growth inhibition of human ACHN cells; format: functional
# IGROV-1 = test: Growth inhibition of human IGROV1 cells assessed as cell growth at 10 uM relative to untreated control; format: functional; settings: read-out: Activity
# OVCAR-3 [10] = test: Growth inhibition of human OVCAR-3 cells assessed as cell growth at 100 nM relative to untreated control; format: functional; settings: read-out: Activity
# HCC 2998 = test: Growth inhibition of human HCC2998 cells assessed as cell growth at 10 nM relative to untreated control; format: functional; settings: read-out: Activity; in short: as §1
# SNB-75 = test: Growth inhibition of human SNB75 cells assessed as cell growth at 10 uM relative to untreated control; format: functional; settings: read-out: Activity
# BT-549 = test: Growth inhibition of human BT549 cells assessed as cell growth at 1 uM relative to untreated control; format: functional; settings: read-out: Activity
# HCT-116 [11] = test: Growth inhibition of human HCT116 cells assessed as cell growth at 1 nM relative to untreated control; format: functional; settings: read-out: Activity; in short: as §1
# SW-620 = test: Growth inhibition of human SW620 cells assessed as cell growth at 10 nM relative to untreated control; format: functional; settings: read-out: Activity
# UACC-257 = test: Growth inhibition of human UACC257 cells assessed as cell growth at 1 uM relative to untreated control; format: functional; settings: read-out: Activity
# HT-29 [12] = test: Growth inhibition of human HT-29 cells assessed as cell growth at 10 nM relative to untreated control; format: functional; settings: read-out: Activity
# SK-MEL-5 = test: Growth inhibition of human SK-MEL-5 cells assessed as cell growth at 10 uM relative to untreated control; format: functional; settings: read-out: Activity
# HCT-116 [13] = test: Growth inhibition of human HCT116 cells assessed as cell growth at 1 uM relative to untreated control; format: functional; settings: read-out: Activity; in short: as §1
# UACC-62 = test: Growth inhibition of human UACC62 cells assessed as cell growth at 10 uM relative to untreated control; format: functional; settings: read-out: Activity
# OVCAR-5 [14] = test: Growth inhibition of human OVCAR5 cells assessed as cell growth at 10 uM relative to untreated control; format: functional; settings: read-out: Activity
# HT-29 [15] = test: Growth inhibition of human HT-29 cells assessed as cell growth at 1 nM relative to untreated control; format: functional; settings: read-out: Activity
# SN12C [16] = test: Growth inhibition of human SN12C cells assessed as cell growth at 10 uM relative to untreated control; format: functional; settings: read-out: Activity
# OVCAR-3 [17] = test: Growth inhibition of human OVCAR-3 cells assessed as cell growth at 1 uM relative to untreated control; format: functional; settings: read-out: Activity
# A498 [18] = test: Growth inhibition of human A498 cells assessed as cell growth at 1 nM relative to untreated control; format: functional; settings: read-out: Activity
# NCI-H226 = test: Growth inhibition of human NCI-H226 cells assessed as cell growth at 1 uM relative to untreated control; format: functional; settings: read-out: Activity
# HCT-15 = test: Growth inhibition of human HCT15 cells assessed as cell growth at 1 uM relative to untreated control; format: functional; settings: read-out: Activity; in short: as §1
# SN12C [19] = test: Growth inhibition of human SN12C cells assessed as cell growth at 10 nM relative to untreated control; format: functional; settings: read-out: Activity
# SF-295 = test: Growth inhibition of human SF295 cells assessed as cell growth at 10 uM relative to untreated control; format: functional; settings: read-out: Activity
# MDA-MB-231 = test: Growth inhibition of human MDA-MB-231 cells; format: functional
# OVCAR-5 [20] = test: Growth inhibition of human OVCAR5 cells assessed as cell growth at 100 nM relative to untreated control; format: functional; settings: read-out: Activity
# A498 [21] = test: Growth inhibition of human A498 cells assessed as cell growth at 100 nM relative to untreated control; format: functional; settings: read-out: Activity
# DU-145 [22] = test: Growth inhibition of human DU145 cells assessed as cell growth at 1 uM relative to untreated control; format: functional; settings: read-out: Activity; in short: as §1
# [23] = read-out: LC50 (the source's name)
# DNA (cytosine-5)-methyltransferase 3A (Homo sapiens), sequence (Q9Y6K1 whole entry, looked up): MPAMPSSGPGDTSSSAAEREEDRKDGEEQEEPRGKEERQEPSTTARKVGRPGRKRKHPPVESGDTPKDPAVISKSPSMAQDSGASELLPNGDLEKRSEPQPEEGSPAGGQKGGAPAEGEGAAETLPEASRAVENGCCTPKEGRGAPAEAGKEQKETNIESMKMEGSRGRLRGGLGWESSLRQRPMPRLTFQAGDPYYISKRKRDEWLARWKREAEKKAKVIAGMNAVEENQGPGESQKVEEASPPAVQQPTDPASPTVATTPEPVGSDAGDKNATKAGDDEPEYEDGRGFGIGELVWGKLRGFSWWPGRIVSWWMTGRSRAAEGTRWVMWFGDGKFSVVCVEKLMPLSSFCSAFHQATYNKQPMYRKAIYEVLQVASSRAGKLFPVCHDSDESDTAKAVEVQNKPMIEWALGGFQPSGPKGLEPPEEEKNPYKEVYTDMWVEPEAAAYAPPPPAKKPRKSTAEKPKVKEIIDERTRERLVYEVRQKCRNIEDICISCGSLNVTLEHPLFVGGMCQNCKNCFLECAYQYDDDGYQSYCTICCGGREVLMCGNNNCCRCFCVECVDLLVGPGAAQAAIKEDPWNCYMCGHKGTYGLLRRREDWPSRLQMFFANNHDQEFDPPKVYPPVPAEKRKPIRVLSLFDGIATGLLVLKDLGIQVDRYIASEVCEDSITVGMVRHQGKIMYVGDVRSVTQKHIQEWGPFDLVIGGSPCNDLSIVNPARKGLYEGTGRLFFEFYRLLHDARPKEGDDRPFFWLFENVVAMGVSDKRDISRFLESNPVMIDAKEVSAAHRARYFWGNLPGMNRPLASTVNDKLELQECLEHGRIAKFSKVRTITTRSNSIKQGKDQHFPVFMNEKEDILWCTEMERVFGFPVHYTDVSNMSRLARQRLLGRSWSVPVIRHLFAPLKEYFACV
smiles,measurement,setting,value
COc1ccc2c(c1)[nH]c1c(C)c(OS(=O)(=O)c3cccc4c(N(C)C)cccc34)ccc12,growth at 0.1 µM,SK-OV-3 [1],99%
same,growth at 0.001 µM,SF-268 [2],102%
same,growth at 10 µM,SNB-19,27%
same,GI50,PC-3,1.5 µM
same,growth at 0.01 µM,DU-145 [3],107%
same,growth at 10 µM,ACHN [4],21%
same,GI50,OVCAR-5 [5],56.1 µM
same,TGI,OVCAR-5 [5],> 100 µM
same,CC50,OVCAR-5 [5]; [23],> 100 µM
same,growth at 1 µM,NCI-H460,9%
same,growth at 0.01 µM,SK-OV-3 [6],95%
same,GI50,SF-268 [7],75.1 µM
same,TGI,SF-268 [7],> 100 µM
same,CC50,SF-268 [7]; [23],> 100 µM
same,growth at 1 µM,SF-539,-30%
same,growth at 0.01 µM,Malme-3M,89%
same,GI50,HOP-92,9.51 µM
same,TGI,HOP-92,94.8 µM
same,CC50,HOP-92; [23],> 100 µM
same,Activity,[8],inactive
same,GI50,TK-10,9.19 µM
same,TGI,TK-10,> 100 µM
same,CC50,TK-10; [23],> 100 µM
same,growth at 0.1 µM,RXF 393,100%
same,GI50,ACHN [9],7.38 µM
same,TGI,ACHN [9],> 100 µM
same,CC50,ACHN [9]; [23],> 100 µM
same,growth at 10 µM,IGROV-1,39%
same,growth at 0.1 µM,OVCAR-3 [10],97%
same,growth at 0.01 µM,HCC 2998,101%
same,growth at 10 µM,SNB-75,-12%
same,growth at 1 µM,BT-549,37%
same,growth at 0.001 µM,HCT-116 [11],100%
same,growth at 0.01 µM,SW-620,104%
same,growth at 1 µM,UACC-257,51%
same,growth at 0.01 µM,HT-29 [12],106%
same,growth at 10 µM,SK-MEL-5,-28%
same,growth at 1 µM,HCT-116 [13],25%
same,growth at 10 µM,UACC-62,29%
same,growth at 10 µM,OVCAR-5 [14],33%
same,growth at 0.001 µM,HT-29 [15],98%
same,growth at 10 µM,SN12C [16],30%
same,growth at 1 µM,OVCAR-3 [17],-35%
same,growth at 0.001 µM,A498 [18],93%
same,growth at 1 µM,NCI-H226,51%
same,growth at 1 µM,HCT-15,25%
same,growth at 0.01 µM,SN12C [19],92%
same,growth at 10 µM,SF-295,1%
same,GI50,MDA-MB-231,9.3 µM
same,TGI,MDA-MB-231,> 100 µM
same,CC50,MDA-MB-231; [23],> 100 µM
same,growth at 0.1 µM,OVCAR-5 [20],103%
same,growth at 0.1 µM,A498 [21],59%
same,growth at 1 µM,DU-145 [22],7%
